Results taken from ChEMBL document CHEMBL1121417, “[1-beta-Mercapto-beta,beta-cyclopentamethylenepropionic acid),2-(O-methyl)tyrosine ]argine-vasopressin and [1-beta-mercapto-beta,beta-cyclopentamethylenepropionic acid)]argine-vasopressine, two highly potent antagonists of the vasopressor response to arginine-vasopressin” (J Med Chem, 1980).
Starred links: 1 amine or outer side, 2 acyl side, 3 side chain; linkers in the order of their positions; H or OH if unused. Positions of bridges follow the written chain, without caps; N, C: chain ends. Non-standard residues stand in square brackets, D forms with d. Residues, ends and D or L forms follow the SMILES beside them. X1 = O=C(CC1(S[*:2])CCCCC1)[*:1]; X2 = CC(C)(CC(=O)[*:1])S[*:2]; Mpa = O=C(O)CCS

How the values were obtained:
Rattus norvegicus [1] = species: Rattus norvegicus; assay: Tested for […] anti-oxytocic effect in the absence of Mg2+ in rats; type: functional, organism-based; details: for Kb: Rattus norvegicus, read-out: pA2 (converted)
In short: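 Isolated rat uterus in vitro in a medium without Mg2+. Antagonism is expressed as pA2 by the Schild method, computed per assay group, with mean ± SE and the number of assays.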

Rattus norvegicus [2] = assay: Tested for intravenous anti-vasopressor pA2 effect in rats; type: functional, organism-based; details: for Kb: Rattus norvegicus, read-out: pA2 (converted)
In short: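 Vasopressor assay in rats pretreated with phenoxybenzamine under urethane anesthesia, using intravenous injections. The pA2 is derived by the Schild method for each assay group and reported as mean ± SE, with the number of assays given.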

Rattus norvegicus [3] = assay: Tested for intravenous anti-oxytocic effect in in vivo in rats; type: functional, organism-based; details: read-out: pA2 (converted)
In short: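 Rat uterus in situ; antagonism expressed as pA2 by the Schild method, calculated for each assay group and reported as mean ± SE, with the number of assays given.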

Rattus norvegicus [4] = assay: Tested for intravenous antidiuretic activity in rats; type: functional, Urine; design: unit: U/mg
In short: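 Intravenous antidiuretic assay in rats under ethanol anesthesia. Agonistic activity is expressed in units per milligram.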

Rattus norvegicus [5] = assay: Tested for intravenous anti-oxytocic effect in the presence of Mg2+ in rats; type: functional, organism-based; details: read-out: pA2 (converted)
Rattus norvegicus [6] = assay: Tested for intravenous anti-oxytocic effect in the absence of Mg2+ in rats; agonist at concentration of 8 units/kg; type: functional, organism-based; details: filed as agonist
Rattus norvegicus [7] = assay: Tested for intravenous anti-vasopressor pA2 effect in rats; agonist at concentration of 4 units/mg; details: filed as agonist
Rattus norvegicus [8] = assay: Tested for intravenous anti-oxytocic effect in the absence of Mg2+ in rats; agonist at concentration of 47 units/kg; type: functional, organism-based; details: filed as agonist
Rattus norvegicus [9] = assay: Tested for intravenous anti-vasopressor pA2 effect in rats; agonist at concentration of 346 units/kg; type: functional, organism-based; details: filed as agonist, in the assay text read “346 units/mg” for “346 units/kg”
In short: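 Vasopressor assay in rats anesthetized with urethane and pretreated with phenoxybenzamine, with intravenous injections. Antagonism is expressed as pA2, calculated by Schild's method for each assay group and reported as mean ± SE, with the number of assays given.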

SMILES | Kb (Rattus norvegicus [1]) [nM] | Kb (Rattus norvegicus [2]) [nM] | Antidiuretic activity (Rattus norvegicus [4]) | further results
COc1ccc(C[C@@H]2NC(=O)CC3(CCCCC3)SSC[C@@H](C(=O)N3CCC[C@H]3C(=O)N[C@@H](CCCN=C(N)N)C(=O)NCC(N)=O)NC(=O)[C@H](CC(N)=O)NC(=O)[C@H](CCC(N)=O)NC(=O)[C@H](Cc3ccccc3)NC2=O)cc1 (Y(Me)FQNCPRG-NH2; linker N-5 via X1) | 7.41 | 2.4 | 0.31 | pA2 (Rattus norvegicus [1]): 8.13; pA2 (Rattus norvegicus [2]): 8.67; Kb (Rattus norvegicus [3]): 240 nM; Kb (Rattus norvegicus [5]): 57.5 nM
COc1ccc(C[C@@H]2NC(=O)CCSSC[C@@H](C(=O)N3CCC[C@H]3C(=O)N[C@@H](CCCN=C(N)N)C(=O)NCC(N)=O)NC(=O)[C@H](CC(N)=O)NC(=O)[C@H](CCC(N)=O)NC(=O)[C@H](Cc3ccccc3)NC2=O)cc1 [listing 1 of 2 here] | 38.9 |  |  | 
COc1ccc(C[C@@H]2NC(=O)CCSSC[C@@H](C(=O)N3CCC[C@H]3C(=O)N[C@@H](CCCN=C(N)N)C(=O)NCC(N)=O)NC(=O)[C@H](CC(N)=O)NC(=O)[C@H](CCC(N)=O)NC(=O)[C@H](Cc3ccccc3)NC2=O)cc1 [listing 2 of 2 here] |  |  | 830 | 
CC(C)[C@@H]1NC(=O)[C@H](Cc2ccccc2)NC(=O)[C@H](Cc2ccc(O)cc2)NC(=O)CC(C)(C)SSC[C@@H](C(=O)N2CCC[C@H]2C(=O)N[C@H](CCCN=C(N)N)C(=O)NCC(N)=O)NC(=O)[C@H](CC(N)=O)NC1=O (YFVNCP[dR]G-NH2; linker N-5 via X2) [listing 1 of 2 here] |  |  | 123 | 
CC(C)[C@@H]1NC(=O)[C@H](Cc2ccccc2)NC(=O)[C@H](Cc2ccc(O)cc2)NC(=O)CCSSC[C@@H](C(=O)N2CCC[C@H]2C(=O)N[C@H](CCCNC(=N)N)C(=O)NCC(N)=O)NC(=O)[C@H](CC(N)=O)NC1=O ([Mpa]YFVNCP[dR]G-NH2; disulfide 1-6) |  | 93.3 | 1230 | pA2 (Rattus norvegicus [6]): agonist at concentration of 8 units/kg
CC(C)[C@@H]1NC(=O)[C@H](Cc2ccccc2)NC(=O)[C@H](Cc2ccc(O)cc2)NC(=O)CC2(CCCCC2)SSC[C@@H](C(=O)N2CCC[C@H]2C(=O)N[C@H](CCCN=C(N)N)C(=O)NCC(N)=O)NC(=O)[C@H](CC(N)=O)NC1=O (YFVNCP[dR]G-NH2; linker N-5 via X1) [listing 1 of 2 here] |  |  | 0.1 | 
CC1(C)CC(=O)N[C@@H](Cc2ccc(O)cc2)C(=O)N[C@@H](Cc2ccccc2)C(=O)N[C@@H](CCC(N)=O)C(=O)N[C@@H](CC(N)=O)C(=O)N[C@H](C(=O)N2CCC[C@H]2C(=O)N[C@@H](CCCN=C(N)N)C(=O)NCC(N)=O)CSS1 (YFQNCPRG-NH2; linker N-5 via X2) [listing 1 of 2 here] |  |  | 42 | 
NC(=O)CC[C@@H]1NC(=O)[C@H](Cc2ccccc2)NC(=O)[C@H](Cc2ccc(O)cc2)NC(=O)CC2(CCCCC2)SSC[C@@H](C(=O)N2CCC[C@H]2C(=O)N[C@@H](CCCN=C(N)N)C(=O)NCC(N)=O)NC(=O)[C@H](CC(N)=O)NC1=O (YFQNCPRG-NH2; linker N-5 via X1) [listing 1 of 2 here] |  |  | 0.033 | 
CC(C)[C@@H]1NC(=O)[C@H](Cc2ccccc2)NC(=O)[C@H](Cc2ccc(O)cc2)NC(=O)CC(C)(C)SSC[C@@H](C(=O)N2CCC[C@H]2C(=O)N[C@H](CCCN=C(N)N)C(=O)NCC(N)=O)NC(=O)[C@H](CC(N)=O)NC1=O (YFVNCP[dR]G-NH2; linker N-5 via X2) [listing 2 of 2 here] | 58.9 | 15.1 |  | 
COc1ccc(C[C@@H]2NC(=O)CC(C)(C)SSC[C@@H](C(=O)N3CCC[C@H]3C(=O)N[C@@H](CCCN=C(N)N)C(=O)NCC(N)=O)NC(=O)[C@H](CC(N)=O)NC(=O)[C@H](CCC(N)=O)NC(=O)[C@H](Cc3ccccc3)NC2=O)cc1 (Y(Me)FQNCPRG-NH2; linker N-5 via X2) [listing 1 of 2 here] |  |  | 3.5 | 
CC(C)[C@@H]1NC(=O)[C@H](Cc2ccccc2)NC(=O)[C@H](Cc2ccc(O)cc2)NC(=O)CC2(CCCCC2)SSC[C@@H](C(=O)N2CCC[C@H]2C(=O)N[C@H](CCCN=C(N)N)C(=O)NCC(N)=O)NC(=O)[C@H](CC(N)=O)NC1=O (YFVNCP[dR]G-NH2; linker N-5 via X1) [listing 2 of 2 here] | 240 | 20.9 |  | 
CC1(C)CC(=O)N[C@@H](Cc2ccc(O)cc2)C(=O)N[C@@H](Cc2ccccc2)C(=O)N[C@@H](CCC(N)=O)C(=O)N[C@@H](CC(N)=O)C(=O)N[C@H](C(=O)N2CCC[C@H]2C(=O)N[C@@H](CCCN=C(N)N)C(=O)NCC(N)=O)CSS1 (YFQNCPRG-NH2; linker N-5 via X2) [listing 2 of 2 here] | 117 | 35.5 |  | 
NC(=O)CC[C@@H]1NC(=O)[C@H](Cc2ccccc2)NC(=O)[C@H](Cc2ccc(O)cc2)NC(=O)CC2(CCCCC2)SSC[C@@H](C(=O)N2CCC[C@H]2C(=O)N[C@@H](CCCN=C(N)N)C(=O)NCC(N)=O)NC(=O)[C@H](CC(N)=O)NC1=O (YFQNCPRG-NH2; linker N-5 via X1) [listing 2 of 2 here] |  | 4.47 |  | Kb (Rattus norvegicus [3]): 162 nM; Kb (Rattus norvegicus [5]): 64.6 nM
COc1ccc(C[C@@H]2NC(=O)CCSSC[C@H](C(=O)N3CCC[C@H]3C(=O)N[C@@H](CCCN=C(N)N)C(=O)NCC(N)=O)NC(=O)[C@H](CC(N)=O)NC(=O)[C@H](CCC(N)=O)NC(=O)[C@H](Cc3ccccc3)NC2=O)cc1 |  |  |  | pA2 (Rattus norvegicus [7]): agonist at concentration of 4 units/kg
N=C(N)NCCC[C@@H](NC(=O)[C@@H]1CCCN1C(=O)[C@@H]1CSSCCC(=O)N[C@@H](Cc2ccc(O)cc2)C(=O)N[C@@H](Cc2ccccc2)C(=O)N[C@@H](CCC(N)=O)C(=O)N[C@@H](CC(N)=O)C(=O)N1)C(=O)NCC(N)=O [DESMOPRESSIN] |  |  | 1745 | pA2 (Rattus norvegicus [8]): Agonist; pA2 (Rattus norvegicus [9]): Agonist
COc1ccc(C[C@@H]2NC(=O)CC(C)(C)SSC[C@@H](C(=O)N3CCC[C@H]3C(=O)N[C@@H](CCCN=C(N)N)C(=O)NCC(N)=O)NC(=O)[C@H](CC(N)=O)NC(=O)[C@H](CCC(N)=O)NC(=O)[C@H](Cc3ccccc3)NC2=O)cc1 (Y(Me)FQNCPRG-NH2; linker N-5 via X2) [listing 2 of 2 here] | 24.5 | 20.4 |  | 
